Measurements reported in ChEMBL document CHEMBL3232892, “Inhibition of cellular proliferation and induction of apoptosis in human lung adenocarcinoma A549 cells by T-type calcium channel antagonist” (Bioorg Med Chem Lett, 2014).
Values belong to the compound of their own block, whether it stands above or below them. Calls of active or inactive are those of the source. The calls are words filed in the database; no cut-off is given here.

How the values were obtained:
[1] = target: T1, Voltage-dependent T-type calcium channel subunit alpha-1G (Homo sapiens, UniProt O43497); assay: Inhibition of T-type CaV3.1 channel (unknown origin) expressed in HEK293 cells assessed as inhibition of calcium current at 1 uM by whole cell patch-clamp method; format: cell-based
[2] = (§1) Cytotoxicity against human MIAPaCa2 cells after 48 hrs by MTT assay; format: functional, cell-based; conditions: MIA PaCa-2, 48 h
Outline: (§2)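 Cells seeded and grown 24 h, then exposed 48 h to a range of concentrations in DMSO (final 0.1%), with vehicle controls at equal DMSO. Medium replaced with 0.5 mg/mL MTT in RPMI with 10% FBS for 2 h at 37 °C, reduced dye dissolved in DMSO, absorbance read at 540 nm. Triplicates; IC50 from dose–response.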

[3] = system: A549; assay: Selectivity ratio of IC50 for human A549 cells to IC50 for human MIAPaCa2 cells; format: functional
[4] = system: A549; assay: Cytotoxicity against human A549 cells after 48 hrs by MTT assay; format: functional, cell-based; conditions: for IC50: A549, 48 h; outline: as §2
[5] = system: A549; assay: Cell cycle arrest in human A549 cells assessed as accumulation at G2/M phase at 5 uM after 24 hrs by flow cytometry (reference value: 21.6 %); format: functional
[6] = system: A549; assay: Cell cycle arrest in human A549 cells assessed as accumulation at sub-G1 phase at 5 uM after 24 hrs by flow cytometry (reference value: 7.8 %); format: functional
[7] = system: A549; assay: Cell cycle arrest in human A549 cells assessed as accumulation at sub-G1 phase at 5 uM after 48 hrs by flow cytometry (reference value: 4.9 %); format: functional
[8] = system: A549; assay: Cell cycle arrest in human A549 cells assessed as accumulation at G0/G1 phase at 5 uM after 24 hrs by flow cytometry (reference value: 53.1 %); format: functional
[9] = system: A549; assay: Cell cycle arrest in human A549 cells assessed as accumulation at G2/M phase at 5 uM after 48 hrs by flow cytometry (reference value: 25.4 %); format: functional
[10] = system: A549; assay: Cell cycle arrest in human A549 cells assessed as accumulation at S phase at 5 uM after 24 hrs by flow cytometry (reference value: 17.6 %); format: functional
[11] = system: A549; assay: Cell cycle arrest in human A549 cells assessed as accumulation at S phase at 5 uM after 48 hrs by flow cytometry (reference value: 12.0 %); format: functional
[12] = system: A549; assay: Cell cycle arrest in human A549 cells assessed as accumulation at G0/G1 phase at 5 uM after 48 hrs by flow cytometry (reference value: 57.8 %); format: functional
[13] = system: A549; assay: Induction of apoptosis in human A549 cells assessed as necrotic cells at 3 uM after 24 hrs by annexin V/PI staining-based FACS analysis (reference value: 2.8 %)
[14] = system: MIA PaCa-2; assay: as §1; format: functional, cell-based; outline: as §2
[15] = system: A549; assay: Induction of apoptosis in human A549 cells assessed as increase in PARP protein cleavage at 5 uM after 24 hrs by Western blot analysis; format: functional, cell-based
Outline: (§3)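 Cells treated 24 h without compound or at 1, 3 or 5 µM. Pro-caspase-3, pro-caspase-9 and PARP cleavage assessed by Western blot.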

[16] = system: MIA PaCa-2; assay: Ratio of KYS05090 IC50 to compound IC50 for human MIAPaCa2 cells after 48 hrs by MTT assay; format: functional
[17] = system: A549; assay: Induction of apoptosis in human A549 cells assessed as early apoptotic cells at 5 uM after 24 hrs by annexin V/PI staining-based FACS analysis (reference value: 2.6 %)
[18] = system: A549; assay: Induction of apoptosis in human A549 cells assessed as viable cells at 3 uM after 24 hrs by annexin V/PI staining-based FACS analysis (reference value: 91.1 %); conditions: A549, 24 h
[19] = system: A549; assay: Induction of apoptosis in human A549 cells assessed as early apoptotic cells at 3 uM after 24 hrs by annexin V/PI staining-based FACS analysis (reference value: 2.6 %)
[20] = target: T1, Voltage-dependent T-type calcium channel subunit alpha-1G; assay: Inhibition of T-type CaV3.1 channel (unknown origin) expressed in HEK293 cells assessed as inhibition of calcium current by whole cell patch-clamp method; format: cell-based
[21] = system: A549; assay: Induction of apoptosis in human A549 cells assessed as viable cells at 1 uM after 24 hrs by annexin V/PI staining-based FACS analysis (reference value: 91.1 %); conditions: A549, 24 h
[22] = system: A549; assay: Induction of apoptosis in human A549 cells assessed as necrotic cells at 5 uM after 24 hrs by annexin V/PI staining-based FACS analysis (reference value: 2.8 %)
[23] = system: A549; assay: Induction of apoptosis in human A549 cells assessed as late apoptotic cells at 3 uM after 24 hrs by annexin V/PI staining-based FACS analysis (reference value: 3.5 %)
[24] = system: A549; assay: Induction of apoptosis in human A549 cells assessed as reduction in pro-caspase-3 expression at 5 uM after 24 hrs by Western blot analysis; format: functional, cell-based; outline: as §3
[25] = system: A549; assay: Induction of apoptosis in human A549 cells assessed as reduction in pro-caspase-9 expression at 5 uM after 24 hrs by Western blot analysis; format: functional, cell-based; outline: as §3
[26] = system: A549; assay: Induction of apoptosis in human A549 cells assessed as early apoptotic cells at 1 uM after 24 hrs by annexin V/PI staining-based FACS analysis (reference value: 2.6 %)
[27] = system: A549; assay: Induction of apoptosis in human A549 cells assessed as viable cells at 5 uM after 24 hrs by annexin V/PI staining-based FACS analysis (reference value: 91.1 %); conditions: A549, 24 h
[28] = system: A549; assay: Induction of apoptosis in human A549 cells assessed as late apoptotic cells at 5 uM after 24 hrs by annexin V/PI staining-based FACS analysis (reference value: 3.5 %)
[29] = system: A549; assay: Induction of apoptosis in human A549 cells assessed as late apoptotic cells at 1 uM after 24 hrs by annexin V/PI staining-based FACS analysis (reference value: 3.5 %)
[30] = system: A549; assay: Induction of apoptosis in human A549 cells assessed as necrotic cells at 1 uM after 24 hrs by annexin V/PI staining-based FACS analysis (reference value: 2.8 %)
[31] = system: A549; assay: Ratio of KYS05090 IC50 to compound IC50 for human A549 cells after 48 hrs by MTT assay; format: functional
[32] = system: A549; assay: Cell cycle arrest in human A549 cells assessed as accumulation at G0/G1 phase at 10 uM after 24 hrs by flow cytometry (reference value: 53.1 %); format: functional
[33] = system: A549; assay: Cell cycle arrest in human A549 cells assessed as accumulation at sub-G1 phase at 10 uM after 24 hrs by flow cytometry (reference value: 7.8 %); format: functional
[34] = system: A549; assay: Cell cycle arrest in human A549 cells assessed as accumulation at G2/M phase at 10 uM after 24 hrs by flow cytometry (reference value: 21.6 %); format: functional
[35] = system: A549; assay: Cell cycle arrest in human A549 cells assessed as accumulation at sub-G1 phase at 10 uM after 48 hrs by flow cytometry (reference value: 4.9 %); format: functional
[36] = system: A549; assay: Cell cycle arrest in human A549 cells assessed as accumulation at S phase at 10 uM after 24 hrs by flow cytometry (reference value: 17.6 %); format: functional
[37] = system: A549; assay: Cell cycle arrest in human A549 cells assessed as accumulation at G2/M phase at 10 uM after 48 hrs by flow cytometry (reference value: 25.4 %); format: functional
[38] = system: A549; assay: Cell cycle arrest in human A549 cells assessed as accumulation at G0/G1 phase at 10 uM after 48 hrs by flow cytometry (reference value: 57.8 %); format: functional
[39] = system: A549; assay: Cell cycle arrest in human A549 cells assessed as accumulation at S phase at 10 uM after 48 hrs by flow cytometry (reference value: 12.0 %); format: functional

T1 sequence (O43497 whole entry): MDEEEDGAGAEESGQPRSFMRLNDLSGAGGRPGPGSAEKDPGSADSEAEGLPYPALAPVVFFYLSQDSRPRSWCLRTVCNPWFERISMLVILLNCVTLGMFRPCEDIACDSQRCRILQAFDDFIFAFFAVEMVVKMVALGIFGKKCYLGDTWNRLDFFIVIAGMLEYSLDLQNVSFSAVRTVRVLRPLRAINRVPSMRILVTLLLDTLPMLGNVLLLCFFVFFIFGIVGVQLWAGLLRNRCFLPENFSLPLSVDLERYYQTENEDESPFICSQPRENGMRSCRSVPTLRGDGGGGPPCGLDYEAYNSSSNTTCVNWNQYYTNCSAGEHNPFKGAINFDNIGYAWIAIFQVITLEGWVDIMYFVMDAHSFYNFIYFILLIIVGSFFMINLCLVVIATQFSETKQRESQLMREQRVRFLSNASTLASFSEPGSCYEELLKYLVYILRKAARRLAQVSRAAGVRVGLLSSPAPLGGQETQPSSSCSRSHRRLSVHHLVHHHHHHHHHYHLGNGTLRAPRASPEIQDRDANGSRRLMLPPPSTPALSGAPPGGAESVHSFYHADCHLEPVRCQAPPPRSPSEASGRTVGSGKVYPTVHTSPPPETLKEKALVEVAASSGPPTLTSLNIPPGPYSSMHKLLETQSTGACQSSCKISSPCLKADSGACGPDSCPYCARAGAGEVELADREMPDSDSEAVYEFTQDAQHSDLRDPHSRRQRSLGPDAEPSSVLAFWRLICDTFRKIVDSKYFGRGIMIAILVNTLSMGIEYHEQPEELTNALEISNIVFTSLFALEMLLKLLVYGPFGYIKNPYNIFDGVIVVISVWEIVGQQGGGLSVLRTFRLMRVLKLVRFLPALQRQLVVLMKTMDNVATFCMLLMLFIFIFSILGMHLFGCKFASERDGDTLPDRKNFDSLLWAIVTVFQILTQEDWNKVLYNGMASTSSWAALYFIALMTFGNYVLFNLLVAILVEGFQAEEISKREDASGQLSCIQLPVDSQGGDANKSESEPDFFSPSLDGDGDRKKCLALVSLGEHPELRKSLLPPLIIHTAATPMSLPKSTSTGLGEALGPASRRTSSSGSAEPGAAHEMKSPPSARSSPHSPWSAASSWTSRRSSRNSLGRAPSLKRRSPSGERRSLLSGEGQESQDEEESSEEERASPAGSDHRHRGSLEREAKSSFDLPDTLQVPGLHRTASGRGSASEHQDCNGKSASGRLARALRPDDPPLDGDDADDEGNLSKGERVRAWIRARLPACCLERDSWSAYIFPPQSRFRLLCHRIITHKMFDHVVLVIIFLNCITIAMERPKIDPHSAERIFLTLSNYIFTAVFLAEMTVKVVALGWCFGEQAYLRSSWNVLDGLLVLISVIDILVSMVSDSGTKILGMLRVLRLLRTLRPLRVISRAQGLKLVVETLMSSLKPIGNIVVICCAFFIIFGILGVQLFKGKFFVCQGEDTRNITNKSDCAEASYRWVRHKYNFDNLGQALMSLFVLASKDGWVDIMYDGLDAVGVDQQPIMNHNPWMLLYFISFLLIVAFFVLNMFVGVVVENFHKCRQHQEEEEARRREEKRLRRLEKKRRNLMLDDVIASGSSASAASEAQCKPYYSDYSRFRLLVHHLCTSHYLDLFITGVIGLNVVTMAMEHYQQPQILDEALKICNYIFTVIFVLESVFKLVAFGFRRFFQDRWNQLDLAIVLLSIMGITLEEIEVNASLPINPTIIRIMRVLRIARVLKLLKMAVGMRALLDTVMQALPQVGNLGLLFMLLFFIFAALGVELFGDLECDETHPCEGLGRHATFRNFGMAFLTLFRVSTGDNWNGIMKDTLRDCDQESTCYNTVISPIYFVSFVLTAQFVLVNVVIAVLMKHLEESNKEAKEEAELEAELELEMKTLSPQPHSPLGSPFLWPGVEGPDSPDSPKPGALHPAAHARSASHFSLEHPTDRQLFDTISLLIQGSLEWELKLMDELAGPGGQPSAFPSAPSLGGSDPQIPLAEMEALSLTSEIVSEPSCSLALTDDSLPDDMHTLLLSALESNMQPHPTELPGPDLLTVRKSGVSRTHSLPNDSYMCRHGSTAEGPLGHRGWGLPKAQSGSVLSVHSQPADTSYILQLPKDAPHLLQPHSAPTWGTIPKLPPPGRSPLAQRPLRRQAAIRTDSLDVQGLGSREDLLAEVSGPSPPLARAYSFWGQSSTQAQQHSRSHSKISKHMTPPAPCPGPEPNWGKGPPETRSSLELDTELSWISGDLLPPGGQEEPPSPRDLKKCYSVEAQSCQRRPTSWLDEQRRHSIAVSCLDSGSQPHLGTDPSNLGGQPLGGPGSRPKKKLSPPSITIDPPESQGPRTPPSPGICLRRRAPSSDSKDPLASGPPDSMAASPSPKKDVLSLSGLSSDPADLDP

SMILES: CC(C)c1ccc(N2C(N3CCN(CCN(C)C)CC3)=Nc3ccccc3C2CC(=O)NCc2ccccc2)cc1.Cl (stereo unspecified)
inhibition [1]: 39.2%
IC50 [2]: 3.02 µM
Ratio IC50 [3]: 2
IC50 [4]: 7.57 µM

SMILES: CN(C)CCN1CCN(C2=Nc3ccccc3C(CC(=O)NCc3ccccc3)N2c2ccc(C3CCCCC3)cc2)CC1.Cl (stereo unspecified)
Activity [13]: 0.3%
inhibition [1]: 53.2%
IC50 [2]: 0.93 µM
inhibition [14]: Dose-dependent effect
Activity [15]: Active
Activity [5]: 16%
Ratio IC50 [3]: 2
Ratio IC50 [16]: 2
Activity [17]: 32.1%
Activity [6]: 15.8%
viability at 3 µM [18]: 67.4%
Activity [19]: 30.4%
IC50 [20]: 1.04 µM
Activity [7]: 77.8%
Activity [8]: 55.4%
viability at 1 µM [21]: 91.8%
Activity [22]: 1.3%
inhibition [4]: Dose-dependent effect
IC50 [4]: 2.25 µM
Activity [23]: 1.9%
Activity [9]: 1.9%
Activity [24]: Active
Activity [25]: Active
Activity [10]: 12.8%
Activity [26]: 2.5%
viability at 5 µM [27]: 53.4%
Activity [28]: 13.3%
Activity [11]: 4.6%
Activity [29]: 3.2%
Activity [12]: 15.7%
Activity [30]: 2.5%
Ratio IC50 [31]: 2

SMILES: COc1ccc(CNC(=O)CC2c3ccccc3N=C(N(C)CCCCCCN(C)C)N2c2ccc3ccccc3c2)cc1.Cl (stereo unspecified)
inhibition [1]: 55.2%
IC50 [2]: 3.99 µM
Ratio IC50 [3]: 2
IC50 [20]: 0.73 µM
IC50 [4]: 6.65 µM

SMILES: CN(C)CCCCCCN(C)C1=Nc2ccccc2C(CC(=O)NCc2ccccc2)N1c1ccc2ccccc2c1.Cl (stereo unspecified)
inhibition [1]: 26.4%
IC50 [2]: 2.54 µM
Ratio IC50 [3]: 2
IC50 [4]: 5.44 µM

SMILES: COCC(=O)O[C@]1(CCN(C)CCCc2nc3ccccc3[nH]2)CCc2cc(F)ccc2[C@@H]1C(C)C [MIBEFRADIL]
Activity [32]: 66.1%
IC50 [2]: 18.4 µM
Activity [33]: 9.6%
Activity [34]: 13.4%
IC50 [4]: 24.8 µM
Activity [35]: 10%
Activity [36]: 10.9%
Activity [37]: 11.2%
Activity [38]: 66.8%
Activity [39]: 12%

SMILES: CN(C)CCN1CCN(C2=Nc3ccccc3C(CC(=O)OCc3ccccc3)N2c2ccc(-c3ccccc3)cc2)CC1 (stereo unspecified)
inhibition [1]: 46.4%
IC50 [2]: 2.7 µM
Ratio IC50 [3]: 2
IC50 [20]: 1.81 µM
IC50 [4]: 4.29 µM

Further lines, with some results ahead:

inhibition [1]: 38.1%
SMILES: CN(C)CCN1CCN(C2=Nc3ccccc3C(CC(=O)NCc3ccc([N+](=O)[O-])cc3)N2c2ccc(-c3ccccc3)cc2)CC1.Cl (stereo unspecified)
IC50 [2]: 2.18 µM
Ratio IC50 [3]: 2
IC50 [4]: 4.69 µM

inhibition [1]: 76.6%
SMILES: CN(C)CCCCCN(C)C1=Nc2ccccc2C(CC(=O)NCc2ccccc2)N1c1ccc(-c2ccccc2)cc1.Cl.Cl (stereo unspecified)
IC50 [2]: 1.94 µM
Activity [5]: 2.2%
Ratio IC50 [3]: 2
Activity [6]: 55.3%
Activity [7]: 98.1%
Activity [8]: 33.6%
IC50 [4]: 4.07 µM
Activity [9]: 0.1%
Activity [10]: 8.8%
Activity [11]: 0.6%
Activity [12]: 1.2%

inhibition [1]: 64.3%
IC50 [20]: 0.52 µM
SMILES: CN(C)CCN1CCN(C2=Nc3ccccc3C(CC(=O)NCc3ccc(N(S(C)(=O)=O)S(C)(=O)=O)cc3)N2c2ccc(-c3ccccc3)cc2)CC1.Cl (stereo unspecified)
IC50 [2]: 16.1 µM
Ratio IC50 [3]: 2
IC50 [4]: 20.7 µM

inhibition [1]: 53.5%
IC50 [20]: 0.6 µM
SMILES: CN(C)C(=O)NCCCN(C)C1=Nc2ccccc2C(CC(=O)NCc2ccc(F)cc2)N1c1ccc(-c2ccccc2)cc1.Cl (stereo unspecified)
IC50 [2]: 7.43 µM
Ratio IC50 [3]: 2
IC50 [4]: 15 µM
